# Data published in PMC10993133 (iScience, 2024).
# How the values were obtained:
# Assay type in all cases: cell-based, human
# MDAMB231 cells [1] = assay: Mitochondrial membrane potential; conditions: MDAMB231, 1 µM, 30 hrs, JC-1, n=4
# Method in brief: (§1)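 MCF7 and MDAMB231 cells in DMEM with 10% FCS were treated 30 hrs with Dox or encapsulated test compound, then harvested. They were incubated with shaking in JC-1 (2.5 µg/mL) in PBS at 37°C for 30–35 min. Cells were washed three times for 5 min in cold PBS and resuspended. ΔΨM was taken as the 590/530 nm fluorescence ratio. Means ± S.E., n=4.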
# MCF7 cells [2] = assay: ROS generation; conditions: MCF7, 1 µM, 24 hrs, CM-H2DCFDA, n=4
# Method in brief: (§2)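 MCF7 or MDAMB231 cells were treated 24 hrs with Dox or encapsulated test compound. Cells were scraped, pelleted and washed twice in chilled PBS, then loaded with CM-H2DCFDA (5 µM) in PBS for 20 min in the dark at 37°C. After washing, cells were lysed in PBS with 1% Tween 20. DCF fluorescence was read at ex 480/em 530 nm. Means ± S.E., n=4, versus vehicle control.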
# MCF7 cells [3] = assay: DNA fragmentation assay; conditions: MCF7, 30 hrs exposure, agarose gel
# Method in brief: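 MCF7 cells were seeded at 1 × 10^6 per well and exposed 30 hrs. They were lysed at RT in 0.5% Triton X-100, 15 mM EDTA, 20 mM Tris HCl. DNA was extracted with phenol/chloroform/isoamyl alcohol (25:24:1), then treated 1 hr with RNase (0.1 mg/mL) and proteinase K (1 mg/mL). It was precipitated overnight at −20°C with sodium acetate/ethanol, run on 2% agarose and stained with ethidium bromide.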
# MDAMB231 cells [4] = assay: ROS generation; conditions: MDAMB231, 1 µM, 24 hrs, CM-H2DCFDA, n=4
# Method in brief: as §2
# MCF7 cells [5] = assay: Mitochondrial membrane potential; conditions: MCF7, 1 µM, 30 hrs, JC-1, n=4
# Method in brief: as §1
smiles,measurement,setting,value
"COc1cccc2c1C(=O)c1c(O)c3c(c(O)c1C2=O)C[C@@](O)(C(=O)CO)C[C@@H]3O[C@H]1C[C@H](N)[C@H](O)[C@H](C)O1 [Dox, doxorubicin]",mitochondrial membrane potential (ΔΨM),MDAMB231 cells [1],loss of mitochondrial membrane potential
same,increase of intracellular ROS levels,MCF7 cells [2],comparable
same,DNA damage (DNA laddering),MCF7 cells [3],resulted in DNA damage
same,increase of intracellular ROS levels,MDAMB231 cells [4],comparable
same,mitochondrial membrane potential (ΔΨM),MCF7 cells [5],loss of mitochondrial membrane potential
